A short description of series [1]: (§1) Muscarinic agonist index (Ki in [3H]QNB / Ki in [3H]-OXO-M) was determined. The format is functional.
The target of series [2] is T1, Muscarinic acetylcholine receptor M1 (Rattus norvegicus, UniProt P08482).
T1 sequence (P08482 whole entry): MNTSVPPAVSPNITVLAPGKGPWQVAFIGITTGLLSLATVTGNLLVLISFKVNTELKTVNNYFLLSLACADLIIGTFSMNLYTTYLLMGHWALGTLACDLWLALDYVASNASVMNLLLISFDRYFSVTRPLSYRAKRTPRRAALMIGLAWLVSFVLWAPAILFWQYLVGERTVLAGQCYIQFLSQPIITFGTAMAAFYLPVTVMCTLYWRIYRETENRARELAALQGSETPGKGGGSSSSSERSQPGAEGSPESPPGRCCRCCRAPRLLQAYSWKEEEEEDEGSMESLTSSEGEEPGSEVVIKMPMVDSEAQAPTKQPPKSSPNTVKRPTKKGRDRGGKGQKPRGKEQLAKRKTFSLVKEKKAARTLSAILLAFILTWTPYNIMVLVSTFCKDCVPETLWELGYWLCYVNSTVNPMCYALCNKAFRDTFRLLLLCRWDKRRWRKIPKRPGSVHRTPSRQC
The series can be described thus: Inhibition of [3H]pirenzepine binding to rat brain membrane Muscarinic acetylcholine receptor M1.

Series [3] deals with T2, Muscarinic acetylcholine receptor M2 (Rattus norvegicus, UniProt P10980).
T2 sequence (P10980 whole entry): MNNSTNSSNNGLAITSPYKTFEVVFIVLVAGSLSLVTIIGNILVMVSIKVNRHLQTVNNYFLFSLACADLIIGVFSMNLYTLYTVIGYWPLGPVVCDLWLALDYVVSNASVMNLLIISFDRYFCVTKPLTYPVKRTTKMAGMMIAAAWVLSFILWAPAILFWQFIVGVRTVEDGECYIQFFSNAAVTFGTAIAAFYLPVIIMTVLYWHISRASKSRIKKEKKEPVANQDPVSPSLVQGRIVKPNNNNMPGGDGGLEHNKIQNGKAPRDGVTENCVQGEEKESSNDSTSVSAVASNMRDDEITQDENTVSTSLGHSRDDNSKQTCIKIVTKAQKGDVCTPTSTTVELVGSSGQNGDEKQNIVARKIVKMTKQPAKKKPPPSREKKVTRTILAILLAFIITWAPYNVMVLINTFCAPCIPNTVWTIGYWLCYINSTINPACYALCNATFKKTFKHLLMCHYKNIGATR
Put plainly: Inhibition of [3H]quinuclidinyl benzilate binding to Muscarinic acetylcholine receptor M2 in rat brain membrane. In kind it is cell membranes.

Series [4] deals with Muscarinic acetylcholine receptor. Put plainly: Inhibition of [3H]oxotremorine-M binding to rat brain membrane Muscarinic acetylcholine receptor.
A short description of series [5]: M-1 selectivity expressed as M-2/M-1 index (Ki in [3H]-QNB / Ki in [3H]PZ) was determined. The method, boiled down:
(§2)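 Ratio of Ki from [3H]QNB binding in rat heart to Ki from [3H]PZ binding in rat brain membranes. Ki = IC50/(1+[L]/Kd) in both. Heart assay: tissue homogenized with an ultraturrax, 4 mg tissue per assay, QNB Kd 9.1 ± 0.7 pM.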

Series [6] addresses T2, Muscarinic acetylcholine receptor M2. Put plainly: Inhibition of [3H]quinuclidinyl benzilate binding to Muscarinic acetylcholine receptor M2 of rat heart.
Series [7] is filed under the species Cavia porcellus. Put plainly: Compound was tested for the antagonistic activity on guinea pig ileum. The format is functional. The method, boiled down:
(§3)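 Isolated ileum preparation, with the agonist EC50 and the antagonist IC50 read from dose-response curves.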

Series [8] is filed under the species Cavia porcellus. Put plainly: Effective concentration of compound for the agonistic activity on guinea pig ileum. The format is functional. A digest of the protocol:
as §3

Series [9] can be described thus: as §1.
For series [10], the species on record is Cavia porcellus. Put plainly: Compound was tested for the agonistic activity on guinea pig ileum. The format is functional. A digest of the protocol: as §3
Series [11] in a line: M-1 selectivity expressed as M-2/M-1 index (Ki in [3H]QNB / Ki in [3H]-PZ) was determined. In kind it is functional. A digest of the protocol:
as §2

The target in series [12] is T2, Muscarinic acetylcholine receptor M2. The series can be described thus: Compound was tested for the inhibition of [3H]quinuclidinyl benzilate binding to Muscarinic acetylcholine receptor M2 in rat brain membrane. The format is cell membranes.

As a reminder, the IC50 is the concentration that inhibits the measured activity by half. As a reminder, the EC50 is the midpoint of the concentration-response curve. A higher EC50 goes with a need for much substance.

Each structure is given as a SMILES string.

For the compound `CCOC(=O)C1=CCC[S+](C)C1.[Cl-]` (configuration not stated), the M-agonist index in series [1] is 387. The IC50 in [2] worked out at 0.4 µM; in series [3], 22 µM; in series [4] it was 0.0092 µM; in series [6], 3.9 µM. In addition, the Ratio in [5] was found to be 1.2.

In the case of `COc1noc2c1CSCC2`, the IC50 in series [2] was over 1000 µM; in the series listed under Cavia porcellus [7], over 50 µM; in [3] it was over 1000 µM; in series [4], over 1000 µM; in series [6], over 1000 µM. Moreover, the EC50 in the series filed under Cavia porcellus [8] is over 50 µM.

With `COc1noc2c1C[S+](C)CC2.[I-]` (configuration not stated), the M-agonist index in [1] was 307. The IC50 was 4.1 µM in series [2]; over 0.4 µM in the series listed under Cavia porcellus [7]; 36 µM in [3]; 0.019 µM in series [4]; 1.6 µM in series [6]. The same compound yielded an EC50 in the series listed under Cavia porcellus [8] of 0.84 µM. The Ratio in series [5] worked out at 0.05.

On to `C#CCOc1noc2c1C[S+](C)CC2.[I-]` (configuration not stated), for which, in series [1], the M-agonist index was found to be 128. For the same compound, the half-inhibitory concentration (IC50) in series [2] is 0.25 µM; in the series listed under Cavia porcellus [7] it was over 0.2 µM; in series [3], 2.6 µM; in series [4], 0.0033 µM; in series [6] it was 0.44 µM. Besides, the EC50 in the series listed under Cavia porcellus [8] worked out at 0.56 µM. Further, the Ratio in [5] turned out to be 0.22.

For the compound `COC(=O)C1=CCCN(C)C1` [ARECOLINE], the IC50 in the series filed under Cavia porcellus [7] was over 1 µM. In the series listed under Cavia porcellus [8], this compound showed an EC50 of 0.15 µM.

`COc1noc2c1C[N+](C)(C)CC2.[I-]` had a M-agonist index in series [1] of 279. For the same compound, the half-inhibitory concentration (IC50) in [2] is 2.8 µM; in the series listed under Cavia porcellus [7] it was over 3 µM; in [3], 74 µM; in series [4], 0.043 µM; in series [6] it was 9.5 µM. Further, in the series listed under Cavia porcellus [8], the midpoint of the response, the EC50, lay at 8.2 µM. Moreover, the Ratio in [5] worked out at 0.42.

For `COC(=O)C1=CCC[S+](C)C1.[I-]` (configuration not stated) [SULFOARECOLINE IODIDE], the M-agonist index in [1] is 3930. The half-inhibitory concentration (IC50) was 2.6 µM in series [2], 34 µM in series [3], 0.0014 µM in series [4] and 2.5 µM in series [6]. The Ratio in [5] was determined as 0.12.

In series [9], `COc1noc2c1CN(C)CC2` registered a M-agonist index of 220. Moreover, in the series filed under Cavia porcellus [10], the concentration giving a half-maximal response (EC50) amounted to 0.83 µM. In addition, in series [11], the Ratio worked out at 0.31. Besides, the IC50 in series [2] was 6.4 µM; in the series filed under Cavia porcellus [7], over 0.2 µM; in series [3], 38 µM; in [4], 0.028 µM; in series [6], 16 µM.

For `CCOc1noc2c1C[S+](C)CC2.[I-]` (configuration not stated), in series [1], the M-agonist index was 3.3. Moreover, the IC50 in series [2] turned out to be 0.53 µM; in series [12], 4.6 µM; in the series listed under Cavia porcellus [7], 15 µM; in series [4], 0.23 µM; in [6], 4.9 µM. Further, the 50% effective concentration (EC50) in the series listed under Cavia porcellus [8] was over 50 µM. Also, the Ratio in series [5] stood at 1.2.

As to `Cn1oc2c(c1=O)CSCC2`, the IC50 is over 1000 µM in [2]; over 50 µM in the series listed under Cavia porcellus [7]; over 1000 µM in series [3]; over 1000 µM in series [4]; over 1000 µM in series [6]. This compound also had an EC50 in the series filed under Cavia porcellus [8] of over 50 µM.

Compound `Cn1oc2c(c1=O)C[S+](C)CC2.[I-]` (configuration not stated) displayed a M-agonist index in series [1] of 81. The IC50 in series [2] was 30 µM; in the series listed under Cavia porcellus [7], over 6 µM; in [3], 110 µM; in series [4], 0.22 µM; in [6] it was 10 µM. The same compound showed an EC50 in the series listed under Cavia porcellus [8] of 9.3 µM. Besides, the Ratio in series [5] was 0.04.

In the case of `CC(C)Oc1noc2c1C[S+](C)CC2.[I-]` (configuration not stated), the M-agonist index in series [1] was 20. The half-inhibitory concentration (IC50) in [2] was 0.43 µM; in the series filed under Cavia porcellus [7], over 3 µM; in [3], 4.8 µM; in series [4], 0.039 µM; in series [6], 1.8 µM. In the series listed under Cavia porcellus [8], the EC50 stood at 6.2 µM. Besides, in series [5], the Ratio was 0.53.

These data come from ChEMBL document CHEMBL1124147 (J Med Chem, 1988).
